For data set [1], the system named is AR230^R cells. Put plainly: Phenotypic screening / cytotoxicity in TKI-resistant CML cell line AR230^R. The note with it: for IC50: read-out: IC50 AR230^R. The class given is cell-based.
Data set [2] relates to AR230 cells. Put plainly: Phenotypic screening / cytotoxicity in CML cell line AR230. The format is cell-based. As to conditions: read-out: IC50 AR230.
Data set [3] has as its target T1, STAT1 (Homo sapiens, UniProt P42224).
T1 sequence (P42224 1-750): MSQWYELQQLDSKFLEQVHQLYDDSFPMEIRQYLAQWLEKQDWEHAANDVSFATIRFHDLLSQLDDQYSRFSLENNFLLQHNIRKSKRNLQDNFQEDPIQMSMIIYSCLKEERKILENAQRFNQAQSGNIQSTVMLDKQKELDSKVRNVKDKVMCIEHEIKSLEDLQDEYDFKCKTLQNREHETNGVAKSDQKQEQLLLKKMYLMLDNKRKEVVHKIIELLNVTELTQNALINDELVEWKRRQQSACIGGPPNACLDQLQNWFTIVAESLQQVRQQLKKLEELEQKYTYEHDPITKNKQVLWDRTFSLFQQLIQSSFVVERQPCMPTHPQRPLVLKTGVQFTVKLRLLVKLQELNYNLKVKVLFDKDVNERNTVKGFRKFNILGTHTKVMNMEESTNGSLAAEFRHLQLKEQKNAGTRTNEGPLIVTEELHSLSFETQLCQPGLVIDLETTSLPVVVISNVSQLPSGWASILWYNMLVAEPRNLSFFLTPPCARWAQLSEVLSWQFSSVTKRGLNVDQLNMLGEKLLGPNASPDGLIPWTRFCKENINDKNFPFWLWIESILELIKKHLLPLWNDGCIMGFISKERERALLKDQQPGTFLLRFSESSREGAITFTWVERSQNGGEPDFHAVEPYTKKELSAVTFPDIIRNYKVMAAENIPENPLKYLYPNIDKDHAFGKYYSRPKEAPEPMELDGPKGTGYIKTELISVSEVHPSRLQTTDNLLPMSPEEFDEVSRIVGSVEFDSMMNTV
Put plainly: Competitive fluorescence polarization. The format is binding. An outline of the steps: (§1)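 Competitive binding assay in which the test compound displaces a fluoresceinated peptide from the SH2 domain, read by fluorescence polarization. IC50 is reported with a 95% confidence interval, and Ki is reported alongside it.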

Data set [4] can be described thus: Plasma protein binding. The class given is in vitro ADME. As to conditions: CD-1 mice plasma, dialysis 6 hours, 37°C. The method in brief:
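Plasma protein isolated from CD-1 mice was spiked with the test compound and dialysed against PBS for 6 hours at 37°C under 5% CO₂. Plasma and buffer compartments were both analysed to give the percentage of free compound. Ketoconazole was the positive control.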

Data set [5] has as its target T2, STAT3 (Homo sapiens, UniProt P40763). Put plainly: 19F NMR examination of binding to STAT3. As to conditions: 100 μM compound with STAT3, 37 °C, 1 hour.
Data set [6] can be described thus: 19F NMR monitoring of reaction with glutathione. The class given is physicochemical. The note with it: 100 μM, 10 equivalents of glutathione, 37 °C, 15 hours. The method in brief: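 Samples were in 100 mM HEPES pH 7.2, 150 mM NaCl, with 10% […] and 1% DMSO final. Test compound at 100 μM was incubated with 10 equivalents of glutathione for 15 hours at 37°C. ¹⁹F NMR spectra were recorded at 37°C on a 600 MHz spectrometer with a room-temperature H(F)CN probe.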

Data set [7] relates to pSTAT3 / STAT3 in AR230^R cells. The format is cell-based. The note with it: 10 μM, 2 hours pre-treatment, IL-6 and IFN stimulation.
Data set [8] in a line: In vivo bioavailability / plasma pharmacokinetics, IP injection. Also noted: species or system CD-1 mice. The method in brief: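 CD-1 mice received 20 mg/kg IP in 10% DMA, 65% PEG 400, 25% saline. Parent compound in plasma was measured to give concentration–time profiles. In one study, a cohort of 3 mice was sampled at 15, 30, 60, 90, 180 and 360 min post-dose, and plasma was analysed for parent compound by LC-MS.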

A short description of data set [9]: Metabolic stability in CD-1 mouse hepatocytes. The class given is in vitro ADME. The method in brief:
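CD-1 mouse hepatocytes were incubated with the test compound for 120 min. Remaining parent compound was quantified by LC-MS/MS at regular time points to assess metabolic degradation.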

The target in data set [10] is T2, STAT3. Put plainly: Competitive fluorescence polarization. The class given is binding. The method in brief: as §1
(In fluorescence polarisation assays a small probe gives low polarisation when free and higher when bound to something large.)

Where “and” joins values, the source holds several entries; their conditions need not be identical. Equal entries are not always repeated. Where two headings read alike, the source gives them in different places.

Consider seven compounds from paper PMC4963206 (ChemMedChem, 2016).

T2 sequence (P40763 whole entry, species assumed): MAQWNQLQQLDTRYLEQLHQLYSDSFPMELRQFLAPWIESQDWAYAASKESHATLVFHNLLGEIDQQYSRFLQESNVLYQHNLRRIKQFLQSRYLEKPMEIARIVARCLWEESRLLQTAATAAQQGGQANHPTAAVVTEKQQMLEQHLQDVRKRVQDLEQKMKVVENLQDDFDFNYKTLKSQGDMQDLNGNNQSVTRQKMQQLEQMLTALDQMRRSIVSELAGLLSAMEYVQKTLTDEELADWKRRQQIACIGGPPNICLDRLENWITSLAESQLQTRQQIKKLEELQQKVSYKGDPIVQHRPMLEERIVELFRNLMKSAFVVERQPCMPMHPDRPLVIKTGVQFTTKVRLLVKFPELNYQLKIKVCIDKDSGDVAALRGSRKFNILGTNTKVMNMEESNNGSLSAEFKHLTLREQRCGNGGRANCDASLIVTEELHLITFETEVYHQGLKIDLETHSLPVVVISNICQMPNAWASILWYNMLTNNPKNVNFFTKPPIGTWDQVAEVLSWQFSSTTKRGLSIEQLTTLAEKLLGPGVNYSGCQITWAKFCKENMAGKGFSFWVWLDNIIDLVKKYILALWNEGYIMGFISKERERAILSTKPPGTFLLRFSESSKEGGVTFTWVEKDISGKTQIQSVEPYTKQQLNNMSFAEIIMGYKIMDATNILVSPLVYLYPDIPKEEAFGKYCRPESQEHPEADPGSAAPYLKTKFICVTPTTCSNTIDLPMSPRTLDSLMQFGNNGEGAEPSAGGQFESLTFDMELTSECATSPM

With `O=C(O)c1ccc(N(Cc2ccc(C3CCCCCC3)cc2)C(=O)CN(C2CC2)S(=O)(=O)c2c(F)c(F)c(F)c(F)c2F)cc1` [DR-3-165, 4-(N-(4-Cycloheptylbenzyl)-2-((N-cyclopropyl-2,3,4,5,6-pentafluorophenyl)sulfonamido)acetamido)benzoic acid], the “Fold Difference” value in data set [1] (Table 3, AR230 vs AR230^R) came out at 2.45. Besides, the values for the IC50 in data set [1] (Table 3) and in [2] (Table 3) were 1.1 µM and 2.7 µM, respectively.

`O=C(O)c1ccc(N(Cc2ccc(N3CCOCC3)cc2)C(=O)CN(C2CC2)S(=O)(=O)c2c(F)c(F)c(F)c(F)c2F)cc1` [PSL-3-089]: the “Fold Difference” value in data set [1] (Table 3, AR230 vs AR230^R) came out at 1.42. In addition, the IC50 (usually the concentration at which inhibition is half-maximal) in data set [1] (Table 3) is 5.2 µM; in data set [2] (Table 3), 7.4 µM.

`O=C(O)c1ccc(N(Cc2ccc(C3CCCC3)cc2)C(=O)CN(C2CC2)S(=O)(=O)c2c(F)c(F)c(C(F)(F)F)c(F)c2F)cc1` [AM1-066, 4-(N-(4-Cyclopentylbenzyl)-2-((N-cyclopropyl-2,3,5,6-tetrafluoro-4-(trifluoromethyl)phenyl)sulfonamido)acetamido)benzoic acid]: the IC50 in [1] (Table 4) is 21.6 µM; in [2] (Table 4), 20.4 µM.

As to `O=C(O)c1ccc(N(Cc2ccc(C3CCOCC3)cc2)C(=O)CN(C2CC2)S(=O)(=O)c2c(F)c(F)c(F)c(F)c2F)cc1` [DR-4-042], in data set [1] (Table 3, AR230 vs AR230^R), the “Fold Difference” value was 1.12. In addition, the results for the IC50 in data set [1] (Table 3) and in [2] (Table 3) were 4.2 µM and 4.7 µM, respectively.

As for `O=C(O)c1ccc(N(Cc2ccc(C3CCCC3)cc2)C(=O)CNS(=O)(=O)c2c(F)c(F)c(F)c(F)c2F)cc1` [DR-3-111, 4-(N-(4-Cyclopentylbenzyl)-2-((perfluorophenyl)sulfonamido)acetamido)benzoic acid], the “fold reduction in activity vs SH-4-54” value in [1] (AR230^R cells) was around 5 fold. The IC50 in data set [1] worked out at 15.6 µM; in data set [2], 11.4 µM.

As to `CC(C)(C)c1ccc(CN(C(=O)CN(C2CC2)S(=O)(=O)c2c(F)c(F)cc(F)c2F)c2ccc(C(=O)O)cc2)cc1` [AM-1-124, 4-(N-(4-(tert-butyl)benzyl)-2-(N-cyclopropyl-2,3,5,6-tetrafluorophenylsulfonamido)acetamido)benzoic acid], in [3], the Ki (as a rule, the dissociation constant of the complex between target and ligand, obtained from inhibition or displacement) is above 250 µM. Also, the “bound to mouse plasma proteins” value in data set [4] is reported as 99.7%. In [5], the “mode of interaction with STAT3 (19F NMR, fluoride ion production)” value is listed as “non-covalent”. For the same compound, the “reaction with glutathione (19F NMR)” value in data set [6] was “inert to glutathione”. In addition, in data set [7], the “cytokine-induced pSTAT3 activation” value is reported as “partially inhibited cytokine-induced pSTAT3 activation” and the “nuclear STAT3 protein localization” value is on record as “reduced the nuclear STAT3 protein localization”. Further, the “plasma concentration for the first 120 mins” value in data set [8] (CD-1 mice, IP 20 mg/kg) was “above 2000 ng/mL”. The half-life (in general, how long it takes for the measured level to halve) in data set [8] (male, CD-1, mouse, plasma, ip, 20 mg/kg) is 1.42 h. Moreover, in [1], the “fold improvement in selectivity vs SH-4-54” value is reported as 5 fold, the “fold selectivity for AR230^R over AR230 cells” value is recorded as 5.6 fold and the IC50 amounted to 4.8 µM. In addition, the “Fold Difference” value in [1] (Table 5, AR230 vs AR230^R) was 5.6. Besides, the “fold more resistant to metabolism than SH-4-54” value in [9] was ~ 4 fold. The IC50 in data set [10] was determined as 30 µM. Moreover, the Ki in data set [10] (Ki STAT3, disruption of STAT3:IL-6R/gp130 peptide complex, FP) is 15 µM and 15.3 µM. For the same compound, the IC50 in data set [2] came out at 26.9 µM.

Regarding `O=C(O)c1ccc(N(Cc2ccc(C3CCCCC3)cc2)C(=O)CN(C2CC2)S(=O)(=O)c2c(F)c(F)c(F)c(F)c2F)cc1` [DR-3-036], the IC50 in [1] (Table 2) was determined as 2.6 µM; in data set [2] (Table 2), 4.3 µM.
